Calls of active or inactive are those of the source. No cut-off for these calls is given here.
Key:
[1] = target: MAP kinase p38 (Homo sapiens) (UniProt O15264+Q15759+Q16539+P53778); experiment: Inhibition of human p38 phosphorylation in human DU145 cells after 48 hrs by Western blotting; assay type: cell-based; conditions: DU-145
In short: (§1)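 DU-145 cells were treated at 3, 12 and 18 µM and phospho-ERK1/2 and phospho-p38 were assessed by Western blot. Lysis was on ice with centrifugation, then Bradford protein assay, 12% SDS-PAGE, PVDF transfer and chemiluminescent detection.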

NCI-H23 = experiment: Cytotoxicity against human NCI-H23 cells after 48 hrs by SRB assay; assay type: functional; conditions: NCI-H23, 48 h
In short: (§2)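 Second-stage NCI-60 panel run by the NCI Developmental Therapeutics Program, covering nine tumour subpanels. Five concentrations were tested: 0.01, 0.1, 1, 10 and 100 μM. Percentage growth at each level was plotted against log10 drug concentration. GI50, TGI and LC50 were read from these dose-response curves. Subpanel MID values were divided into the full-panel MID to give selectivity ratios.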

DU-145 [2] = experiment: Induction of apoptosis in human DU145 cells assessed as increase in cleaved PARP at 3 to 12 uM after 48 hrs by Western blotting; assay type: functional, cell-based
In short: (§3)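 DU-145 cells were exposed to various concentrations for 48 h. Cells were washed in PBS and lysed on ice for 30 min, then spun at 120000g for 15 min. Protein was measured by Bradford, run on 12% SDS-PAGE and blotted to PVDF. Blots were probed for cleaved PARP and cleaved caspase-3 with chemiluminescent detection and β-actin as loading control; n=3 independent experiments.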

[3] = Cytotoxicity against human WPMY-1cells assessed as survival rate after 72 hrs by MTT assay; assay type: cell-based; conditions: WPMY-1 cells, read-out: Survival
In short: (§4)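 About 2×10^3 cells/well preincubated 24 h at 37 °C, 5% CO2. Compound freshly dissolved in DMSO, diluted into complete medium and added at various concentrations (vehicle 0.1% DMSO) for 72 h. MTT added for 3 h at 37 °C, absorbance read at 570 nm, survival rate derived.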

DU-145 [4] = experiment: Induction of apoptosis in human DU145 cells assessed as cell rounding and shrinkage at 5 uM after 24 hrs by phase contrast microscopy analysis; assay type: functional, cell-based
In short: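 DU-145 cells were seeded at 5×10^5 per 10 cm dish and treated with various concentrations for 24 h. Unfixed cells were examined and photographed by phase-contrast microscopy for rounding and shrinkage.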

SK-MEL-28 = experiment: Cytotoxicity against human SK-MEL-28 cells after 48 hrs by SRB assay; assay type: functional; conditions: SK-MEL-28, 48 h; for CC50: read-out: LC50 (the source's name); in short: as §2
DU-145 [5] = experiment: Induction of apoptosis in human DU145 cells assessed as decreased levels of cyclin D1 at 3 to 18 uM after 48 hrs by Western blotting; assay type: functional, cell-based
In short: (§5)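 DU-145 lysates were analysed by immunoblot for cyclin D1 and Bcl-2 after dosing across a concentration range. Cells were lysed on ice and cleared by centrifugation. Protein was quantified by Bradford, run on 12% SDS-PAGE and transferred to PVDF, with chemiluminescent detection. α-Tubulin served as loading control; n=3 independent experiments.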

HL-60(TB) = experiment: Cytotoxicity against human HL-60(TB) cells after 48 hrs by SRB assay; assay type: functional; conditions: HL-60, 48 h
In short: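 NCI Developmental Therapeutics Program 60-cell-line screen, second stage: cells exposed to five concentrations (0.01, 0.1, 1, 10 and 100 μM). Growth is plotted against log10 concentration for each line, and GI50, TGI and LC50 are read from the dose-response curves.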

DU-145 [6] = experiment: Induction of apoptosis in human DU145 cells assessed as cleaved caspase 3 at 3 to 12 uM after 48 hrs by Western blotting; assay type: functional, cell-based; in short: as §3
DU-145 [7] = experiment: Induction of apoptosis in human DU145 cells assessed as early apoptotic cells at 3 to 12 uM after 24 hrs by flow cytometry; assay type: functional, cell-based
OVCAR-8 = experiment: Cytotoxicity against human OVCAR8 cells after 48 hrs by SRB assay; assay type: functional; conditions: OVCAR-8, 48 h; for CC50: read-out: LC50 (the source's name); in short: as §2
[8] = Cytotoxicity against human breast cancer cells assessed as growth inhibition after 48 hrs by SRB assay; assay type: functional; conditions: Cancer cell lines
In short: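 Values come from the NCI-60 five-dose panel (0.01–100 µM). The subpanel MID is the mean GI50 over the lines of that tumour subpanel. The selectivity ratio is the full-panel MID divided by the subpanel MID; 3–6 is rated moderate and >6 high.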

[9] = target: Mitogen-activated protein kinase; ERK1/ERK2 (Homo sapiens) (UniProt P27361+P28482); experiment: Inhibition of human ERK1/2 phosphorylation in human DU145 cells after 48 hrs by Western blotting; assay type: cell-based; conditions: DU-145; in short: as §1
NCI-H460 = experiment: Cytotoxicity against human NCI-H460 cells after 48 hrs by SRB assay; assay type: functional; conditions: NCI-H460, 48 h; in short: as §2
[10] = Cytotoxicity against human SV-HUC1 cells assessed as survival rate after 72 hrs by MTT assay; assay type: cell-based; conditions: SV-HUC1 cells, read-out: Survival
In short: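 SV-HUC-1 cells grown in Ham's F-12K with 5% heat-inactivated fetal calf serum, 37 °C, 5% CO2. About 2×10^3 cells/well plated for 24 h, then a range of compound concentrations (DMSO stock diluted into medium; vehicle 0.1% DMSO) for 72 h. MTT added for 3 h at 37 °C; absorbance 570 nm.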

[11] = Cytotoxicity against human RWPE1 cells assessed as survival rate after 72 hrs by MTT assay; assay type: cell-based, RWPE-1; conditions: RWPE1 cells, read-out: Survival; in short: as §4
UACC-62 = experiment: Cytotoxicity against human UACC62 cells after 48 hrs by SRB assay; assay type: functional; conditions: UACC-62, 48 h
In short: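 NCI-60 five-dose study run by NCI DTP at 0.01, 0.1, 1, 10 and 100 µM. Percentage growth at each level was plotted against log10 concentration for each line, and GI50, TGI and LC50 were read from the dose-response curves.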

DU-145 [12] = experiment: Induction of apoptosis in human DU145 cells assessed as decreased levels of Bcl-2 at 3 to 18 uM after 48 hrs by Western blotting; assay type: functional, cell-based; in short: as §5
DU-145 [13] = experiment: Induction of apoptosis in human DU145 cells assessed as decrease in total PARP at 3 to 12 uM after 48 hrs by Western blotting; assay type: functional, cell-based
[14] = Cytotoxicity against human EKVX cells after 48 hrs by SRB assay; assay type: functional
In short: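 NCI-60 human tumour cell panel screen, second stage, run by the NCI Developmental Therapeutics Program. Compounds were tested at five concentrations (0.01, 0.1, 1, 10 and 100 μM). Percentage growth was plotted against log10 concentration for each cell line. GI50, TGI and LC50 were taken from these dose-response curves.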

Sequence of Mitogen-activated protein kinase; ERK1/ERK2 (Homo sapiens) (P27361 whole entry, looked up): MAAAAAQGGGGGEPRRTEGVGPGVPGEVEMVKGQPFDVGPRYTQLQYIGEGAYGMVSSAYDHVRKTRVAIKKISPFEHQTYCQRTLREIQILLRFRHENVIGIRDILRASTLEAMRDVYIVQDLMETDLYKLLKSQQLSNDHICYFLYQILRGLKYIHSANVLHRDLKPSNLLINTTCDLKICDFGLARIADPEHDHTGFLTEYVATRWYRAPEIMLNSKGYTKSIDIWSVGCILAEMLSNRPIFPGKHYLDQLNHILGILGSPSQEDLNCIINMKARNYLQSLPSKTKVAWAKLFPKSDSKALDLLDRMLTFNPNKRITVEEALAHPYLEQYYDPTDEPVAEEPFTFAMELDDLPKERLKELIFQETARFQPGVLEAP
Sequence of Mitogen-activated protein kinase; ERK1/ERK2 (Homo sapiens) (P28482 whole entry, looked up): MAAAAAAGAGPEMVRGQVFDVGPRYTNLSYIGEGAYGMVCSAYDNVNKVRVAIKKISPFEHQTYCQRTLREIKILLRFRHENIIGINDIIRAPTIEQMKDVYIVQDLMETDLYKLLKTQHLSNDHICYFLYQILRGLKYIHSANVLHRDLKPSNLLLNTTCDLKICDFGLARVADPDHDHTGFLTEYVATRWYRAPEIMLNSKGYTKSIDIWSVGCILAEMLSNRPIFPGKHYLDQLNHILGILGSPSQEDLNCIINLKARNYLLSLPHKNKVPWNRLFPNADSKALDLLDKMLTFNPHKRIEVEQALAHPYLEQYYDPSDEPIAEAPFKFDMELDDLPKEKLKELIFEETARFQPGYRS

Compound | GI50 (NCI-H23) | LC50 (NCI-H23) | TGI (NCI-H23) | GI50 (SK-MEL-28) | TGI (SK-MEL-28) | CC50 (SK-MEL-28) | GI50 (HL-60(TB)) | LC50 (HL-60(TB)) | TGI (HL-60(TB)) | GI50 (OVCAR-8) | TGI (OVCAR-8) | CC50 (OVCAR-8) | GI50 [8] | GI50 (NCI-H460) | LC50 (concentration killing 50% of cells) (NCI-H460) | TGI (NCI-H460) | GI50 (UACC-62) | LC50 (UACC-62) | TGI (UACC-62) | GI50 [14] | other results
CC(C)Sc1cc2c(c3nsnc13)C(=O)c1ccccc1C2=O | 0.56 µM | 8.48 µM | 2.58 µM | 2.72 µM | 5.99 µM | 18.8 µM | 0.23 µM | 40.8 µM | 0.617 µM | 0.49 µM | 2.37 µM | 9.85 µM | 1.09 µM | 2.02 µM | 40.5 µM | 8.33 µM | 1.35 µM | 5.26 µM | 2.67 µM |  | inhibition [1]: Active; Activity (DU-145 [2]): Active; viability at 72 h [3]: 50%; Activity (DU-145 [4]): Active; Activity (DU-145 [5]): Active; Activity (DU-145 [6]): Active; Activity (DU-145 [7]): Active; inhibition [9]: Active; viability at 72 h [10]: 80%; viability at 72 h [11]: 60%; Activity (DU-145 [12]): Active; Activity (DU-145 [13]): Active
O=C1c2ccccc2C(=O)c2c1cc(SCc1ccccc1)c1nsnc21 | 8.25 µM | > 50 µM | > 50 µM | 10.3 µM | 17.5 µM | 42.9 µM | 1.63 µM | > 50 µM | > 50 µM | 3.5 µM | 25.8 µM | > 50 µM | 8 µM | > 50 µM | 32.8 µM | 16.8 µM | 8.22 µM | 33.7 µM | 18.6 µM | 14.2 µM | LC50 [14]: > 50 µM; TGI [14]: 26.3 µM
O=C1c2ccccc2C(=O)c2c1cc(Sc1ccc(F)cc1F)c1nsnc21 | 1.88 µM | 43.1 µM | 6.99 µM | 1.87 µM | 3.81 µM | 7.75 µM | 2.68 µM | > 100 µM | 7.7 µM | 1.58 µM | 3.63 µM | 8.34 µM | 1.77 µM | 25.9 µM | > 100 µM | > 100 µM | 1.73 µM | 12.9 µM | 4.37 µM | 20.8 µM | LC50 [14]: > 100 µM; TGI [14]: 66.5 µM
O=C1c2ccccc2C(=O)c2c1cc(Sc1cccc(Cl)c1)c1nsnc21 | 1 µM | 22.8 µM | 3.58 µM | 1.93 µM | 4.19 µM | 9.09 µM | 2.51 µM | > 100 µM | 6.71 µM | 0.59 µM | 2.26 µM | 6.81 µM | 1.52 µM | 4.29 µM | 75.8 µM | 18.9 µM | 1.6 µM | 6.54 µM | 3.26 µM | 16 µM | LC50 [14]: 55 µM; TGI [14]: 29.7 µM
O=C1c2ccccc2C(=O)c2c1cc(Sc1ccccc1Br)c1nsnc21 | 13.5 µM | > 50 µM | > 50 µM | 20.9 µM | > 50 µM | > 50 µM | 17.8 µM | > 50 µM | > 50 µM | 11.1 µM | > 50 µM | > 50 µM | 9.62 µM | 36.1 µM | > 50 µM | > 50 µM | 12 µM | > 50 µM | 40.8 µM | > 50 µM | LC50 [14]: > 50 µM; TGI [14]: > 50 µM
